Screens from PubChem.
CendR NRP1 mod: NRP-1/CendR interaction modulation; FAM-RPARPAR peptide binding to NRP-1, fluorescence polarization; AID 602438; actives 0.85% (n = 360,000); inhibition, % at 25 µM;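 active means inhibition or corrected inhibition above about 18%, plus a signal ratio from 0.5 to 1.5, limit read from the data, passing the limit was not always enough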
Target sequence (O14786 whole entry, looked up): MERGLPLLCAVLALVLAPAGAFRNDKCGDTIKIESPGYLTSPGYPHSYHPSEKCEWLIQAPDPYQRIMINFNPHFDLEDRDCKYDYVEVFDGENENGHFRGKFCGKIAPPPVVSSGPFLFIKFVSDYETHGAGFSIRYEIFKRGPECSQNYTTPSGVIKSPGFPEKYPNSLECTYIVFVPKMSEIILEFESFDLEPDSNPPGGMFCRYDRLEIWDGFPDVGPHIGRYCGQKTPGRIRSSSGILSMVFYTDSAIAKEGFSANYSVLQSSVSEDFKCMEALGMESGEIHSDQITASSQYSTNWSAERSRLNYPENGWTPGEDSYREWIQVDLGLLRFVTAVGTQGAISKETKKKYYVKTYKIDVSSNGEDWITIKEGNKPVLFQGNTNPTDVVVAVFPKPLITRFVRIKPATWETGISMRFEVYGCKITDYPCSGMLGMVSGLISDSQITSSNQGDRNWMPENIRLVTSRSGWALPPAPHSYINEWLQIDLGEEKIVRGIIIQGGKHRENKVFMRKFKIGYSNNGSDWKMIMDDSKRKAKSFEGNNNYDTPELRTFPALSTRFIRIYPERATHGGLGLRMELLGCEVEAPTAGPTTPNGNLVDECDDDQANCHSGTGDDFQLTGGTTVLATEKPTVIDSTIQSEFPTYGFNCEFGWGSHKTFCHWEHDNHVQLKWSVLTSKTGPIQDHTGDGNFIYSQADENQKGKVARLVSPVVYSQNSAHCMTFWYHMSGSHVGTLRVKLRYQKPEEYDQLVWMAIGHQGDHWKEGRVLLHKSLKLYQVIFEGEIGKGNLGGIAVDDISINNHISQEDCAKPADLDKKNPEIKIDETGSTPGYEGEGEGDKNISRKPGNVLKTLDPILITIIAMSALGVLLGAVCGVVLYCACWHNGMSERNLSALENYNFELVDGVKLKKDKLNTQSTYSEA
HCV core dimer: HCV core protein dimerization inhibition; TR-FRET GST/Flag-core106 dimerization, 1536-well; inhibition, % at 5 µM; actives 0.33% (n = 300,000); AID 1899;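 active means inhibition above the mean of all tested compounds plus 3 SD, set per screening campaign, cut at about 45% in these data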
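Assay system: GST-tagged and Flag-tagged HCV core protein residues 1-106 / Times: compound-protein-antibody incubation 4 h at 22.5 °C / Signal: time-resolved FRET, ex 340 nm, em 617 and 671 nm / Evaluation: % inhibition based on acceptor/donor emission ratio / Benchmarks: wells lacking GST-core106 and wells with excess unlabelled core106 / Repeats: singlicate, one well per compound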
FID counter: fluorescent intercalator displacement, NS3 helicase counter-screen | DNA fluorescent intercalator displacement, fluorescence | actives 0.17% (n = 290,000) | AID 1845 | inhibition, % at 7.9 µM; in the data active means inhibition above about 37%;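 further: higher means more ethidium bromide displaced from hairpin DNA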
MEX-5 binding: C. elegans MEX-5 TCR-2 RNA binding activity; AID 1832; Q9XUB2; actives 0.38% (n = 300,000); activity score (negative = inhibition of binding), % at 10 µM; MEX-5/FITC-TCR2 RNA binding, fluorescence polarization; stronger effect = lower value;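 active means inhibition past about -25% in most replicates, and total fluorescence under double the plate's negative control median, limit read from the data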
Hits are given with their value; . = inactive; ? = inconclusive; / = not tested or not shown. A selection: hits, their analogues and other compounds. The true share with any hit is near 1.5%.

SMILES | CendR NRP1 mod | HCV core dimer | FID counter | MEX-5 binding
Cc1cc(O)c(Oc2cc(C)cc(O)c2O)c(O)c1 | . | . | . | -49.3
O=C1/C(=C/C=C/c2ccco2)SC(=S)N1c1ccc(O)cc1 | . | 74.0 | . | .
CCOc1cc(Br)c(/C=C2/C(=O)N(C)C(=S)N2CC(=O)OC)cc1OC | . | . | . | -32
COc1cccc(-c2nc(CS(=O)(=O)CC(=O)NCc3ccc(Cl)cc3)c(C)o2)c1 | 20 | . | . | .
CCN(C(=O)CSc1nnc(-c2c[nH]c3ccccc23)n1C1CC1)C1CCS(=O)(=O)C1 (stereo unspecified) | . | / | / | /
COc1ccccc1NCCC(=O)O | . | . | . | .
COc1cc(C2C(C#N)=C(N)Oc3n[nH]c(-c4cccnc4)c32)ccc1OCC(N)=O (stereo unspecified) | . | . | . | .
COc1ccccc1C(=O)N=Nc1c(O)[nH]c2ccc([N+](=O)[O-])cc12 | . | / | . | /
COc1cccc(F)c1C(=O)NC(=O)Nc1ccc2nc(C)oc2c1 | . | . | . | -30.6
Cc1ccc2cc(CN(c3ccccc3C)S(=O)(=O)c3ccccc3)c(=O)[nH]c2c1 | 25 | . | . | .
Nc1nc(SCC(=O)N2N=C3/C(=C/c4ccco4)CCCC3C2c2ccco2)n[nH]1 (stereo unspecified) | . | 52.2 | . | .
O=C(COC(=O)c1cc[n+]([O-])cc1)Nc1ccc(Cl)cc1C(F)(F)F | . | . | / | .
CCCCn1c(N)c(N(CCOC)C(=O)CCS(=O)(=O)c2ccc(C)cc2)c(=O)[nH]c1=O | . | / | / | /
Cc1cc(C)cc(N2Cc3ccccc3C2)c1 | . | 62 | . | .
C=CCn1cc(/C=C/c2cc[n+](C)cc2)c2ccccc21 | . | . | . | ?
Cc1cccc(Cn2c(N(C)Cc3ccccc3)nc3c2c(=O)[nH]c(=O)n3C)c1 | 26 | . | . | .
Cc1cc(/C=C(/C#N)c2nc3ccccc3[nH]2)c(C)n1-c1cccc([N+](=O)[O-])c1 | . | . | . | .
CN(Cc1ccccc1)C(=O)C(=O)c1ccccc1 | . | / | / | /
O=C(O)c1cc([N+](=O)[O-])ccc1Nc1ccccc1 | . | . | . | .
CCOC(=O)CCN(C(=S)Nc1ccccc1)C1CCCCC1 | . | / | / | /
O=c1[nH]c(=O)n(C2OC(CO)C(O)C2O)cc1Br (stereo unspecified) | . | . | . | .
CCO[C@H]1OC(C(=O)Nc2ccccc2)=C[C@@H](c2coc3ccccc3c2=O)[C@@H]1CCCO | . | . | . | .
CCC1C(=O)Nc2ccccc2N1C(=O)COc1ccccc1 (stereo unspecified) | 25.9 | . | . | .
CC(=O)NC(c1ccc(F)c(F)c1)c1nc(-c2cnc3ccccc3c2)cs1 (stereo unspecified) | . | / | / | /
C=CCNc1nc2cc(-c3cccc(Cl)c3)sc2c(=O)n1C | . | / | / | /
SMILES | CendR NRP1 mod | HCV core dimer | FID counter | MEX-5 binding
COc1ccc(-c2nc3ccc(Cl)cn3c2Cc2cccc(F)c2)cc1OC | . | / | / | /
COc1cccc(NC(=O)c2ccc(NCCCN3CC(C)CC(C)C3)c([N+](=O)[O-])c2)c1 (stereo unspecified) | . | / | 51 | .
CCOc1ccc(NC(=O)CN2CCN(CC(=O)Nc3cccc(F)c3)CC2)cc1 | . | . | . | /
O=C(CCC(=O)c1cccs1)Nc1ccc(F)c(F)c1F | . | 52 | . | .
COc1ccc(Cl)cc1N=Cc1c(O)c2ccccc2oc1=O | . | . | . | .
CCOC(=O)c1sc2nc3c(SCC(=O)O)cc(C(=O)c4ccccc4O)cn3c(=O)c2c1C | . | . | . | .
COc1ccccc1NS(=O)(=O)c1cc(NC(=O)CNC(=O)c2ccccc2)ccc1C | . | . | . | .
COc1ccc(-c2nc3c4ccccc4ccn3c2CC2CCCCC2)cc1OC | . | / | / | /
c1csc(-c2nc(NCCCN3CCOCC3)c3ccccc3n2)c1 | . | . | 61 | .
N#CC1(Nc2ccc(S(N)(=O)=O)cc2)CCCC1 | . | / | / | /
COc1ccc(N/C=C/C(=O)c2ccc3c(c2)OCO3)cc1OC | . | . | . | -34
O=c1cc(-c2ccccc2)[nH]c2ccc(F)cc12 | 22.7 | . | . | .
Fc1ccc(-c2nc3ccc(Br)cn3c2Cc2ccsc2)cc1 | . | / | / | /
O=C(NCc1ccco1)C1CCN(S(=O)(=O)c2cccc([N+](=O)[O-])c2)CC1 | 28 | . | . | .
N#Cc1ccc(-c2cccc3nccn23)cc1 | . | / | / | /
Cc1ccc(NC(=O)Nc2cccs2)nc1 | 25.0 | . | . | .
C=C1CCN([C@H](C(=O)O)C(C)C)S(=O)(=O)c2ccccc21 | 35.9 | . | / | .
O=C(NCc1ccco1)c1cc(-c2cccs2)nc2ccccc12 | . | . | . | .
Cc1cc(C)n(-c2nnc3n2N=C(c2c[nH]c4ccccc24)CS3)n1 | 23.0 | . | . | .
COC(=O)N1CCCCC1c1cc(C(=O)N2CCOCC2)no1 (stereo unspecified) | 26 | / | / | /
CC(C)C(=O)N1CCC1(C)C(=O)Nc1cc(-c2ccccc2)nn1C (stereo unspecified) | . | / | / | /
CCOC(=O)C1=C(CSc2nc(-c3ccccc3)ccc2C#N)OC(N)=C(C#N)C1c1ccccc1 (stereo unspecified) | . | 53 | . | .
O=C(O)Cn1ncn(-c2ccc(OC(F)(F)F)cc2)c1=O | 26 | . | . | .
CC1(OC(=O)c2cccs2)C(=O)C=C2C=C(C3CC3)OC=C2C1=O (stereo unspecified) | . | . | / | .
O=C1C=C(c2ccc(Oc3ccccc3)cc2)C[C@@H](c2ccc(Cl)cc2)C1 | 32.3 | / | / | /
SMILES | CendR NRP1 mod | HCV core dimer | FID counter | MEX-5 binding
O=C(CCl)Nc1ccc(N2CCCCCC2)cc1 | 42.6 | . | . | .
COc1ccc([C@H]2CC(=O)C=C(c3ccc4c(c3)OCCO4)C2)cc1 | 26.1 | / | / | /
O=C(Nc1ccc(Cl)cc1)c1ccc2sc([C@@H]3O[C@H](CO)[C@@H](O)[C@H]3O)nc2c1 | . | / | / | /
Cc1ccc(Cl)cc1C1=CC(=O)C[C@H](c2ccc(F)cc2)C1 | 26.6 | / | / | /
COC(=O)C1(C(=O)OC)C[C@H](c2ccc(OC)cc2)N(Cc2ccccc2OC)[C@@H]1c1cccs1 | . | / | / | /
O=C(CCN1CCN(C(c2ccccc2)c2ccccc2)CC1)N/N=C/c1ccc(O)cc1 | . | . | . | .
